Results published in ChEMBL document CHEMBL1150660, “Lignans isolated from valerian: identification and characterization of a new olivil derivative with partial agonistic activity at A(1) adenosine receptors” (J Nat Prod, 2002).

Legend:
Adenosine receptor A1 [1] = biological target: T1, Adenosine receptor A1 (Homo sapiens, UniProt P30542); test: Displacement [3H]DPCPX from of human adenosine A1 receptor at low affinity state expressed in CHO cells; assay type: cell-based
T1 sequence (P30542 whole entry): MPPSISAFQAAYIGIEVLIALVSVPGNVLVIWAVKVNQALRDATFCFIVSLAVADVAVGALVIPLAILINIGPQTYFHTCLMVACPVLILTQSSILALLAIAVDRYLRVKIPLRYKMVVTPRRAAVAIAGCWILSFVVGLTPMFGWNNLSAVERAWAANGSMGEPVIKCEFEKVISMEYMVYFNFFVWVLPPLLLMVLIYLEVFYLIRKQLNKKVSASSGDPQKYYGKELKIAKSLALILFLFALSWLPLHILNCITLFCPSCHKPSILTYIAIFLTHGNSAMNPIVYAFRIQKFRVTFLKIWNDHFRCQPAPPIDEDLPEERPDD
Method in brief: (§1)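 CHO-hA1 membranes (20 μg/mL protein), competition against [3H]DPCPX with or without 100 μM GTP. Incubation in 50 mM Tris-HCl pH 7.4, 90 min at 25 °C, after adenosine deaminase pretreatment. Nonspecific binding with 10 μM DPCPX. GF/B filtration, scintillation counting. Ki values for high- and low-affinity states taken from the biphasic curve without GTP.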

[2] = biological target: T2, Adenosine receptor A1 (Rattus norvegicus) (UniProt P25099); test: Agonist activity at adenosine A1 receptor in rat cortical membrane by [35S]GTPgammaS binding assay relative to control; assay type: functional, cell membranes
T2 sequence (whole entry): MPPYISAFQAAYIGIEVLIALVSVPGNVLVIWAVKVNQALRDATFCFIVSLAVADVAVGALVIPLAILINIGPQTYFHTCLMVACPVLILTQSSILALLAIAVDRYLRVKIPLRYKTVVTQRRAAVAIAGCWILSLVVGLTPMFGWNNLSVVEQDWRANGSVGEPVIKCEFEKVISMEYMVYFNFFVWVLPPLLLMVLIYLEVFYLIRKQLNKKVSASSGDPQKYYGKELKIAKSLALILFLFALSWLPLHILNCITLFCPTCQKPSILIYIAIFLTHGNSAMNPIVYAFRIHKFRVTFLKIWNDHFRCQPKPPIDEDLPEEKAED
Method in brief: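 Rat cortical membranes (7 μg/tube) incubated 45 min at 25 °C with 0.1-0.5 nM [35S]GTPγS in 50 mM Tris-HCl pH 7.4 with 1 mM EDTA, 5 mM MgCl2, 1 mM DTT, 10 μM GDP, 100 mM NaCl, 2 IU/mL adenosine deaminase, 0.5% BSA. Nonspecific binding with 10 μM unlabeled GTPγS. Filtration, scintillation counting; stimulation expressed as percent of basal.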

Adenosine receptor A1 [3] = biological target: T1, Adenosine receptor A1; test: Displacement [3H]DPCPX from of human adenosine A1 receptor expressed in CHO cells in presence of GTP; assay type: cell-based; method in brief: as §1
[4] = biological target: Adenosine receptor A2a (Rattus norvegicus) (UniProt P30543); test: Displacement of [3H]MSX-2 from A2A receptor in rat brain striatal membrane at 100 uM by liquid scintillation counting; assay type: cell membranes
Method in brief: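 Rat striatal membranes (ca. 70 μg/mL protein), pretreated with 0.2 IU/mL adenosine deaminase, incubated with [3H]MSX-2 in 50 mM Tris-HCl pH 7.4 for 30 min at 25 °C. Nonspecific binding with 50 μM NECA. Filtration on GF/B filters presoaked in 0.3% polyethylenimine, scintillation counting. Percent inhibition at 100 μM, n = 3.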

Adenosine receptor A1 [5] = biological target: T3, Adenosine receptor A1 (Rattus norvegicus, UniProt P25099); test: Displacement of [3H]CCPA from adenosine A1 receptor in rat brain cortical membrane by liquid scintillation counting; assay type: cell membranes
T3 sequence (P25099 whole entry): T2 sequence (whole entry)
Method in brief: (§2)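 Rat cortical membranes (ca. 70 μg/mL protein), pretreated with 0.2 IU/mL adenosine deaminase, incubated with [3H]CCPA in 50 mM Tris-HCl pH 7.4 for 90 min at 25 °C. Nonspecific binding with 10 μM 2-chloroadenosine. GF/B filtration, scintillation counting.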

Adenosine receptor A1 [6] = biological target: T1, Adenosine receptor A1; test: Displacement [3H]DPCPX from of human adenosine A1 receptor at high affinity state expressed in CHO cells; assay type: cell-based; method in brief: as §1
Adenosine receptor A1 [7] = biological target: T3, Adenosine receptor A1; test: Agonist activity at adenosine A1 receptor in rat cortical membrane by [35S]GTPgammaS binding assay; assay type: functional, cell membranes
[8] = biological target: T2, Adenosine receptor A1 (Rattus norvegicus); test: Displacement of [3H]CCPA from adenosine A1 receptor in rat brain cortical membrane at 100 uM by liquid scintillation counting; assay type: cell membranes; method in brief: as §2
Rattus norvegicus = species on record: Rattus norvegicus; test: Displacement of [3H]flunitrazepam from GABAA receptor in rat brain cortical membrane at 10 uM; assay type: cell membranes

Adenosine receptor A2a (Rattus norvegicus), sequence (P30543 whole entry): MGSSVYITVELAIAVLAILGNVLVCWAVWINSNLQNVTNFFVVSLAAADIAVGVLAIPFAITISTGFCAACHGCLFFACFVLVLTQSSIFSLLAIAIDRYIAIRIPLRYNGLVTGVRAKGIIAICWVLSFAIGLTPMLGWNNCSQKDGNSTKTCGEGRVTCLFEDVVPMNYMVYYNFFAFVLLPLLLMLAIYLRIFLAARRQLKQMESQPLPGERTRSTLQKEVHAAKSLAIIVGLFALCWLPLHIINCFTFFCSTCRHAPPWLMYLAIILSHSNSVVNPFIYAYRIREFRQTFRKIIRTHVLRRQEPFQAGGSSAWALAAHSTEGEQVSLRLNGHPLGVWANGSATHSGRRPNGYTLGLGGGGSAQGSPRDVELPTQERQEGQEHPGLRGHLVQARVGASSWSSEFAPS

| Structure (SMILES) | Activity [2] [%] | inhibition [4] [%] | inhibition [8] [%] | other results |
| --- | --- | --- | --- | --- |
| COc1cc([C@H]2OC[C@](O)(Cc3ccc(O[C@@H]4O[C@H](CO)[C@@H](O)[C@H](O)[C@H]4O)c(OC)c3)[C@@H]2COC[C@H]2O[C@@](CO)(O[C@H]3O[C@H](CO)[C@@H](O)[C@H](O)[C@H]3O)[C@@H](O)[C@@H]2O)ccc1O | 126 | 49 | 80 | Ki (Adenosine receptor A1 [1]): 23.6 µM; Ki (Adenosine receptor A1 [3]): 31 µM; Ki (Adenosine receptor A1 [5]): 5.28 µM; Ki (Adenosine receptor A1 [6]): 0.026 µM; EC50 (Adenosine receptor A1 [7]): 3.98 µM |
| Cn1c(=O)c2c(ncn2C)n(C)c1=O | – | 58 | – | – |
| COc1cc([C@H]2OC[C@H]3[C@@H]2CO[C@@H]3c2ccc(O[C@@H]3O[C@H](CO)[C@@H](O)[C@H](O)[C@H]3O)c(OC)c2)ccc1O[C@@H]1O[C@H](CO)[C@@H](O)[C@H](O)[C@H]1O | – | – | – | Activity (Rattus norvegicus): 23% |
| COc1cc([C@H]2OC[C@](O)(Cc3ccc(O[C@@H]4O[C@H](CO)[C@@H](O)[C@H](O)[C@H]4O)c(OC)c3)[C@]2(O)CO)ccc1O | – | 0 | 29 | – |

The next lines start with results.

| Activity [2] [%] | inhibition [4] [%] | inhibition [8] [%] | Structure (SMILES) | other results |
| --- | --- | --- | --- | --- |
| – | 11 | 29 | COc1cc([C@H]2OC[C@H](Cc3ccc(O[C@@H]4O[C@H](CO)[C@@H](O)[C@H](O)[C@H]4O)c(OC)c3)[C@]2(O)CO)ccc1O | – |
| 193 | – | – | OC[C@H]1O[C@@H](n2cnc3c(NC4CCCC4)ncnc32)[C@H](O)[C@@H]1O | – |
